According to ChEMBL document CHEMBL1629436, “Synthesis and biological evaluation of new camptothecin derivatives obtained by modification of position 20” (Bioorg Med Chem, 2010):
Activity calls are given as the source filed them. The calls are words filed in the database; no cut-off is given here.

How the values were obtained:
A2C12 [1] = experiment: Cytotoxicity against mouse A2C12 cells after 24 to 96 hrs by MTS assay; assay type: functional, cell-based
Summary of the method: (§1)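 Mouse transgenic lines plated at 10^3 cells/well and left 24 h to attach. Drugs diluted in medium were added for 24 or 96 h. CellTiter 96 AQueous One (MTS) reagent was then added for 1 h at 37 °C, with absorbance read at 490 nm. Each condition was run in quintuplicate, and cytotoxicity was expressed as percent of controls.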

yA3 [2] = experiment: Induction apoptosis in mouse yA3 cells assessed as ROS production at 10 uM/L using DCFH-DA by flow cytometry relative to control; assay type: functional, cell-based
Summary of the method: (§2)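 Transgenic mouse cells exposed to compound at 10 µmol/L. ROS generation was measured by flow cytometry using the probe DCFH-DA.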

HL-60 = experiment: Cytotoxicity against human HL60 cells after 72 hrs by trypan blue assay; assay type: functional, cell-based; details: HL-60, 72 h
Summary of the method: (§3)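 A-431, HeLa and HL-60 cells at 4×10^4 per well, incubated 24 h. HeLa and A-431 then received fresh medium. Graded compound concentrations were added for a further 72 h at 37 °C, 5% CO2. Viability was counted by Trypan blue exclusion. IC50 is the concentration giving 50% reduction in cell number versus control: ≥3 independent experiments, triplicate samples, mean ± SD.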

yA7 [3] = experiment: Cytotoxicity against mouse yA7 cells after 24 to 96 hrs by MTS assay; assay type: functional, cell-based; summary of the method: as §1
yA3 [4] = experiment: Cytotoxicity against mouse yA3 cells after 24 to 96 hrs by MTS assay; assay type: functional, cell-based; summary of the method: as §1
Bos taurus = species: Bos taurus; experiment: Inhibition of calf thymus topoisomerase 1-mediated relaxation of supercoiled pBR322 at 100 uM after 60 mins using ethidium bromide staining by agarose gel electrophoresis
Summary of the method: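 Supercoiled pBR322 (0.25 µg) with 2 U calf thymus topoisomerase I and test compound, 60 min at 37 °C in 20 µl reaction buffer. Stopped with SDS/bromophenol blue/glycerol plus 50 µg/mL proteinase K, 30 min at 37 °C. Run on 1% agarose at room temperature, stained with ethidium bromide 1 µg/mL in TAE, imaged under UV.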

yD12 [5] = experiment: Cytotoxicity against mouse yD12 cells after 24 to 96 hrs by MTS assay; assay type: functional, cell-based; summary of the method: as §1
Craf/Cmyc [6] = experiment: Cytotoxicity against mouse Craf/Cmyc cells after 24 to 96 hrs by MTS assay; assay type: functional, cell-based; summary of the method: as §1
A2B1 [7] = experiment: Cytotoxicity against mouse A2B1 cells after 24 to 96 hrs by MTS assay; assay type: functional, cell-based; summary of the method: as §1
HeLa = experiment: Cytotoxicity against human HeLa cells after 72 hrs by trypan blue assay; assay type: functional, cell-based; summary of the method: as §3
Nucleic Acid = experiment: Binding affinity to salmon testes DNA by linear flow dichroism analysis; assay type: nucleic-acid assay; details: Salmonidae
Summary of the method: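 Salmon testes DNA (1.9 × 10^-3 M) in ETN buffer (10 mM Tris, 10 mM NaCl, 1 mM EDTA, pH 7). Linear dichroism spectra were recorded at 25 °C over a range of [drug]/[DNA] ratios on a spectropolarimeter converted for LD.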

yD1 [8] = experiment: Induction apoptosis in mouse yD1 cells assessed as ROS production at 10 uM/L using DCFH-DA by flow cytometry relative to control; assay type: functional, cell-based; summary of the method: as §2
B3 [9] = experiment: Cytotoxicity against mouse B3 cells after 24 to 96 hrs by MTS assay; assay type: functional, cell-based; summary of the method: as §1
Mus musculus [10] = species: Mus musculus; experiment: Cytotoxicity against mouse betaD5 cells after 24 to 96 hrs by MTS assay; assay type: functional, cell-based; summary of the method: as §1
yB8 [11] = experiment: Cytotoxicity against mouse yB8 cells after 24 to 96 hrs by MTS assay; assay type: functional, cell-based; summary of the method: as §1
Craf/Cmyc [12] = experiment: Induction apoptosis in mouse Craf/Cmyc cells assessed as ROS production at 10 uM/L using DCFH-DA by flow cytometry relative to control; assay type: functional, cell-based; summary of the method: as §2
A-431 = experiment: Cytotoxicity against human A431 cells after 72 hrs by trypan blue assay; assay type: functional, cell-based; details: A-431, 72 h; summary of the method: as §3
Mus musculus [13] = species: Mus musculus; experiment: Cytotoxicity against mouse betaD10 cells after 24 to 96 hrs by MTS assay; assay type: functional, cell-based; summary of the method: as §1
[14] = (§4) Induction apoptosis in mouse Craf/Cmyc cells assessed as relative caspase activity at 10 uM/L after 2 hrs by rhodamine 110 fluorescence assay; assay type: functional
Summary of the method: (§5)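 Cells were pretreated with compound (10 µmol/L) for 2 h. The cell-permeable caspase substrate (Asp)2-rhodamine 110 (10 µmol/L) was then added for 2 h more. Caspase cleavage releases fluorescent rhodamine 110, and the read-out was mean fluorescence.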

[15] = biological target: DNA topoisomerase 2-alpha (Homo sapiens) (UniProt P11388); experiment: Inhibition of human recombinant topoisomerase 2alpha-mediated relaxation of supercoiled pBR322 at up to 100 uM after 60 mins using ethidium bromide staining by agarose gel electrophoresis
Sequence of DNA topoisomerase 2-alpha (Homo sapiens) (P11388 whole entry): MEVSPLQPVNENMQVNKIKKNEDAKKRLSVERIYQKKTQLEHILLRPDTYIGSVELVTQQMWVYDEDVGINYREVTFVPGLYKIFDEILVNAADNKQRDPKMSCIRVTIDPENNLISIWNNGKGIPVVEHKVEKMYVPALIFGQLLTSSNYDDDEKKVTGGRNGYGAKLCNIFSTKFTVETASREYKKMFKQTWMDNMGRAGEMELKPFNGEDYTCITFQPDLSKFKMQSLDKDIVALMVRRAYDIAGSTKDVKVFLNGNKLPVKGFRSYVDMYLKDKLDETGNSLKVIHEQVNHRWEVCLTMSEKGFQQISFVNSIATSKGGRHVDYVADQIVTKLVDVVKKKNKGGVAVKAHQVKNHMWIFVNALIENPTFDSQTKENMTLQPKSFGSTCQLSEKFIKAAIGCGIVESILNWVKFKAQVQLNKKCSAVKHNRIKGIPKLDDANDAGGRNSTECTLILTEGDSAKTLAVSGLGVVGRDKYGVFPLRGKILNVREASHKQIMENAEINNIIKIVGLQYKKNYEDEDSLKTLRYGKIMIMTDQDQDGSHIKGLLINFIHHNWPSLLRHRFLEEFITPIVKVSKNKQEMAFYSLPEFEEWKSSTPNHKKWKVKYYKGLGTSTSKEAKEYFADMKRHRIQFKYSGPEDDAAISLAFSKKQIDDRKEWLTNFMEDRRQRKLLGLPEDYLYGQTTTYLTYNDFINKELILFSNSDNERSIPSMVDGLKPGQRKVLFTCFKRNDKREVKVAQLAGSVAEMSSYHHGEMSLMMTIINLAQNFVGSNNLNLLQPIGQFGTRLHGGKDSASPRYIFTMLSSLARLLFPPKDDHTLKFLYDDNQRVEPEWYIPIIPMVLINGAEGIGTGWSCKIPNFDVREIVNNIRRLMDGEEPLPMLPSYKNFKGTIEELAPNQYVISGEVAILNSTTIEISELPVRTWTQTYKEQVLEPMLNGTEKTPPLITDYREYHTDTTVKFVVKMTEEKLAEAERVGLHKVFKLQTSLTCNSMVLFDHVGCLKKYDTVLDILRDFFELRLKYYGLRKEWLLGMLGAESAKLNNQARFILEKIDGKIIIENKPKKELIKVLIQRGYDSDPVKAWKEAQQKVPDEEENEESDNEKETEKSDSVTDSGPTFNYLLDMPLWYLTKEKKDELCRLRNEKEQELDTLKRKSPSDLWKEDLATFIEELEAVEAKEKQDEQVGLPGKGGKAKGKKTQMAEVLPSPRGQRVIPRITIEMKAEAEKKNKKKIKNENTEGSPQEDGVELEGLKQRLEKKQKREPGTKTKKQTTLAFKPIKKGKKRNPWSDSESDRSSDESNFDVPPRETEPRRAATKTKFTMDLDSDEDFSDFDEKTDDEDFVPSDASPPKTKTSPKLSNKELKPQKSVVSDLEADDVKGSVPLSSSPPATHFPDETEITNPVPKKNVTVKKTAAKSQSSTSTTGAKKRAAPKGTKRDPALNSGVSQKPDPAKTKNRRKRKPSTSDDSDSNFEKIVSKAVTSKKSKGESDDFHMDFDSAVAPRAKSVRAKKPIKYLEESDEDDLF
Summary of the method: (§6)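 Supercoiled pBR322 (0.25 µg) with 1 U human recombinant topoisomerase IIα and test compound, 60 min at 37 °C in 20 µl reaction buffer. Stopped with SDS/bromophenol blue/glycerol plus 50 µg/mL proteinase K, 30 min at 37 °C. Separated on 1% agarose at room temperature, ethidium bromide stained (1 µg/mL, TAE), UV-visualized.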

A2C12 [16] = experiment: Induction apoptosis in mouse A2C12 cells assessed as ROS production at 10 uM/L using DCFH-DA by flow cytometry relative to control; assay type: functional, cell-based; summary of the method: as §2
Mus musculus [17] = species: Mus musculus; experiment: Induction apoptosis in mouse betaD5 cells assessed as ROS production at 10 uM/L using DCFH-DA by flow cytometry relative to control; assay type: functional, cell-based; summary of the method: as §2
B3 [18] = experiment: Induction apoptosis in mouse B3 cells assessed as ROS production at 10 uM/L using DCFH-DA by flow cytometry relative to control; assay type: functional, cell-based; summary of the method: as §2
yA7 [19] = experiment: Induction apoptosis in mouse yA7 cells assessed as relative caspase activity at 10 uM/L after 2 hrs by rhodamine 110 fluorescence assay; assay type: functional, cell-based; summary of the method: as §5
yA3 [20] = experiment: Induction apoptosis in mouse yA3 cells assessed as relative caspase activity at 10 uM/L after 2 hrs by rhodamine 110 fluorescence assay; assay type: functional, cell-based; summary of the method: as §5
yD1 [21] = experiment: Induction apoptosis in mouse yD1 cells assessed as relative caspase activity at 10 uM/L after 2 hrs by rhodamine 110 fluorescence assay; assay type: functional, cell-based; summary of the method: as §5
yB8 [22] = experiment: Induction apoptosis in mouse yB8 cells assessed as relative caspase activity at 10 uM/L after 2 hrs by rhodamine 110 fluorescence assay; assay type: functional, cell-based; summary of the method: as §5
A2B1 [23] = experiment: Induction apoptosis in mouse A2B1 cells assessed as relative caspase activity at 10 uM/L after 2 hrs by rhodamine 110 fluorescence assay; assay type: functional, cell-based; summary of the method: as §5
Mus musculus [24] = species: Mus musculus; experiment: Induction apoptosis in mouse betaD10 cells assessed as ROS production at 10 uM/L using DCFH-DA by flow cytometry relative to control; assay type: functional, cell-based; summary of the method: as §2
yD12 [25] = experiment: Induction apoptosis in mouse yD12 cells assessed as relative caspase activity at 10 uM/L after 2 hrs by rhodamine 110 fluorescence assay; assay type: functional, cell-based; summary of the method: as §5
Mus musculus [26] = species: Mus musculus; experiment: Induction apoptosis in mouse betaD10 cells assessed as relative caspase activity at 10 uM/L after 2 hrs by rhodamine 110 fluorescence assay; assay type: functional, cell-based; summary of the method: as §5
Mus musculus [27] = species: Mus musculus; experiment: Induction apoptosis in mouse betaD5 cells assessed as relative caspase activity at 10 uM/L after 2 hrs by rhodamine 110 fluorescence assay; assay type: functional, cell-based; summary of the method: as §5
HUVEC = experiment: Antiangiogenic activity in HUVEC cocultured with human PaSMC assessed as inhibition of capillary-like network formation up to 200 nM after 72 hrs; assay type: functional, cell-based
Summary of the method: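 Primary HUVEC (passage 5, retrovirally labelled with RFP) and pulmonary artery vSMC (passage 5) co-seeded at 5×10^4 PaSMC plus 10×10^3 HUVEC per well in EGM-2, briefly spun at 200 g, attached 3 h. Compounds were then added at final 2–200 nM, two replicates per concentration. Networks formed over 72 h at 37 °C, 5% CO2, followed by automated imaging and image analysis of tube formation.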

yA7 [28] = experiment: Induction apoptosis in mouse yA7 cells assessed as ROS production at 10 uM/L using DCFH-DA by flow cytometry relative to control; assay type: functional, cell-based; summary of the method: as §2
Craf/Cmyc [29] = experiment: as §4; assay type: functional; summary of the method: as §5
[30] = biological target: DNA topoisomerase 2-alpha (Homo sapiens) (UniProt P11388); experiment: Inhibition of human recombinant topoisomerase 2alpha-mediated relaxation of supercoiled pBR322 after 60 mins using ethidium bromide staining by agarose gel electrophoresis; summary of the method: as §6
[31] = biological target: DNA topoisomerase 2-alpha (Homo sapiens) (UniProt P11388); experiment: Inhibition of human recombinant topoisomerase 2alpha-mediated relaxation of supercoiled pBR322 at 100 uM after 60 mins using ethidium bromide staining by agarose gel electrophoresis; summary of the method: as §6
A2C12 [32] = experiment: Induction apoptosis in mouse A2C12 cells assessed as relative caspase activity at 10 uM/L after 2 hrs by rhodamine 110 fluorescence assay; assay type: functional, cell-based; summary of the method: as §5
yD12 [33] = experiment: Induction apoptosis in mouse yD12 cells assessed as ROS production at 10 uM/L using DCFH-DA by flow cytometry relative to control; assay type: functional, cell-based; summary of the method: as §2
B3 [34] = experiment: Induction apoptosis in mouse B3 cells assessed as relative caspase activity at 10 uM/L after 2 hrs by rhodamine 110 fluorescence assay; assay type: functional, cell-based; summary of the method: as §5
A2B1 [35] = experiment: Induction apoptosis in mouse A2B1 cells assessed as ROS production at 10 uM/L using DCFH-DA by flow cytometry relative to control; assay type: functional, cell-based; summary of the method: as §2
yB8 [36] = experiment: Induction apoptosis in mouse yB8 cells assessed as ROS production at 10 uM/L using DCFH-DA by flow cytometry relative to control; assay type: functional, cell-based; summary of the method: as §2

Structure (SMILES)	Activity (A2C12 [1])	Activity (yA3 [2])	IC50 (HL-60) [µM]	Activity (yA7 [3])	Activity (yA3 [4])	Activity (Bos taurus)	Activity (yD12 [5])	Activity (Craf/Cmyc [6])	Activity (A2B1 [7])	IC50 (HeLa) [µM]	Activity (Nucleic Acid)	Activity (yD1 [8])	Activity (B3 [9])	Activity (Mus musculus [10])	Activity (yB8 [11])	Activity (Craf/Cmyc [12])	IC50 (A-431) [µM]	Activity (Mus musculus [13])	Activity (A2C12 [16])	Activity (Mus musculus [17])	other results
CC[C@@]1(OC(=O)NCCNC(=O)CCCCCCCCC(=O)NCCNC(=O)O[C@]2(CC)C(=O)OCc3c2cc2n(c3=O)Cc3cc4ccccc4nc3-2)C(=O)OCc2c1cc1n(c2=O)Cc2cc3ccccc3nc2-1	Active	Active	0.42	Active	Active	inactive	Active	Active	Active	0.3	inactive	Active	Active	Active	Active	Active	0.08	Active	Active	Active	fold change (FC) [14]: 8; Activity [15]: inactive; Activity (B3 [18]): Active
CC[C@@]1(OC(=O)NCCN2C(=O)CCSSCCC2=O)C(=O)OCc2c1cc1n(c2=O)Cc2cc3ccccc3nc2-1	Active	inactive	8.1	Active	Active	inactive	Active	Active	Active	12	inactive	inactive	Active	Active	Active	inactive	2.97	Active	inactive	inactive	Activity (yA7 [19]): inactive; Activity (yA3 [20]): inactive; Activity (yD1 [21]): inactive; Activity (yB8 [22]): inactive; Activity (A2B1 [23]): inactive; Activity (Mus musculus [24]): inactive; Activity (yD12 [25]): inactive; Activity (Mus musculus [26]): inactive; Activity (Mus musculus [27]): inactive; Activity (HUVEC): inactive; Activity (yA7 [28]): inactive; Activity (Craf/Cmyc [29]): inactive; Activity [30]: Dose-dependent effect; Activity [31]: Active; Activity (A2C12 [32]): inactive; Activity (yD12 [33]): inactive; Activity (B3 [34]): inactive; Activity (A2B1 [35]): inactive; Activity (yB8 [36]): inactive; Activity (B3 [18]): inactive
